Screening data (PubChem)
A selection: hits, their analogues and other compounds. The true share with any hit is near 1.9%.
Efflux pump inh – inhibitors of Candida efflux pumps in yeast, primary screen, S. cerevisiae, Nile Red, multiplex. S. cerevisiae Candida pump triplex. inhibition, % at 10 µM. 330,000 tested, 0.44% active. AID 485275, 2010;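 active means plate passing quality check with inhibition over a set limit, or well fluorescence over plate mean plus 4 SD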;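 further: Nile Red retained in pooled yeast measured as flow cytometry median fluorescence; 0% = buffer negative control and 100% = Enniatin B positive control; higher means more Nile Red kept so more efflux inhibition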
ARFGAP1 inh – inhibitors of rat ARFGAP1 GAP activity, primary screen, biochemical, fluorescence polarization, GDP tracer; ADP-ribosylation factor GTPase-activating protein 1 (Rattus norvegicus), Q62848; Arfgap1-stimulated ARF1 GTP hydrolysis, GDP FP detection; inhibition, % at 16.5 µM; 360,000 tested, 0.26% active;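 active means inhibition above a per-plate limit, mean inhibition of low control wells plus 3 SD, cut at about 25% in these data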;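 further: 0% = DMSO wells with enzyme and 100% = wells lacking Arfgap1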
Target sequence (Q62848 1-136 limits assumed): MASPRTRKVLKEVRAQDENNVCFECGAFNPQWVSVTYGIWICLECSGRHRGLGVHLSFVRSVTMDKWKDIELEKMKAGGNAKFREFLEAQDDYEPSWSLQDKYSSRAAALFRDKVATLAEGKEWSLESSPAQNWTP
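Assay system: Rat Arfgap1 GAP domain (His6, aa 1-136), purified enzyme | Buffer or medium: HEPES 25 mM pH 7.5, NaCl 150 mM, MgCl2, DTT | Schedule: GTP hydrolysis reaction 2 h at 25 °C | Signal: FP of antibody-bound GDP Alexa 633 tracer, ex 620/em 688 nm | Measure: Percent inhibition of Arfgap1-stimulated GTP hydrolysis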
FGF22 binding – binders of human FGF22 protein, primary screen, FGF22 synaptogenesis inhibitor project, biophysical, thermal shift, single point. Fibroblast growth factor 22 (Homo sapiens), Q9HCT0. recombinant FGF22 thermal shift, SYPRO orange fluorescence; percent of sucrose octasulfate shift, DMSO zero. activity (Tm shift, normalised), % at 9.99 µM. 340,000 tested, 1.5% active. AID 651658, 2012;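 active means mean Tm shift, scaled 0 neutral to 100 positive control, at about 1.3% or above, every replicate too, limit read from the data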
Rtt109 Vps75 – inhibitors of C. albicans Rtt109/Vps75 HAT, primary screen, biochemical, ThioGlo CoA-SH fluorescence, plate reader | Histone acetyltransferase RTT109 (Candida albicans (strain SC5314 / ATCC MYA-2876)), … | purified Rtt109/Vps75, 4 h | inhibition, % at 34.9 µM | 330,000 tested, 0.16% active | AID 540336, 2011;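 active means inhibition of at least 50% in every replicate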
Target sequence (Q5AAJ8 whole entry, looked up): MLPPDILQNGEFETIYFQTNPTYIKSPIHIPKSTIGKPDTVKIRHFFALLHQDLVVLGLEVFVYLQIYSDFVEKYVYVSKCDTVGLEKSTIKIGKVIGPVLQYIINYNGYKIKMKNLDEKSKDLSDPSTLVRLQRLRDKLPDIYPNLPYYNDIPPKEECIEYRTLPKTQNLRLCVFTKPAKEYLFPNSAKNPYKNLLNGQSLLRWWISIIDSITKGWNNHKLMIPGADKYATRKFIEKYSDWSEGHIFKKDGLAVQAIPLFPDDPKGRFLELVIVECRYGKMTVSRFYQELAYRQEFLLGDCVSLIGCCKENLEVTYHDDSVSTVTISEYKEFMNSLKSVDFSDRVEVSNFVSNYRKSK
ASAP1 inh – inhibitors of human ASAP1 ArfGAP activity, primary screen, biochemical, fluorescence polarization. inhibition, % at 16.5 µM. 360,000 tested, 0.19% active. Arf-GAP with SH3 domain, ANK repeat and PH domain-containing protein 1 (Homo sapiens), …. ASAP1-stimulated ARF1 GTP hydrolysis, GDP FP detection. AID 624377, 2012; in the data active means inhibition above about 25%;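 further: 0% = vehicle with enzyme and substrate and 100% = no enzyme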
An asterisk follows results filed as active; ? = inconclusive; nt = no result given.

SMILES	Efflux pump inh	ARFGAP1 inh	FGF22 binding	Rtt109 Vps75	ASAP1 inh
CCCCCCCN1C2=NCCCN2c2ccccc21	0.0	-5.7	43.4*	-1.4	6.6
Cc1ccc(/C(N)=N/OC(=O)c2cc(-c3ccccc3)nc3ccccc23)cc1	0.0	3.6	nt	1.4	-3.9
CC(C)CC1NC(=O)c2ccccc2-n2c1nc1cc(F)ccc1c2=O (configuration not stated)	-0.2	18.4	0.0	nt	-23.8
N=c1sccn1CC(=O)Nc1ccc(SC(F)F)cc1	-0.1	-6.8	43.4*	-2.4	5.2
COc1ccc(-c2c(C)n([O-])c3c([n+]2=O)CCCCC3)cc1OC	0.1	-7.6	43.2*	1.9	1.3
COc1ccc(-c2cnc3nc(/N=C/N(C)C)nn3c2/N=C/N(C)C)cc1	-0.1	11.1	43.0*	-7.9	1.5
CCNC(=O)NC(=O)CSc1ccccc1F	0.0	1.1	nt	nt	7.2
Cc1cc2[nH]c(=O)c(=O)[nH]c2cc1S(=O)(=O)N1CCN(c2ccccc2)CC1	0.0	4.0	0.0	-3.1	-6.4
COc1cc2c3c(c1OC)C1(C=CC(=NNC(N)=O)C=C1)CC3N(C(C)=O)CC2 (configuration not stated)	-0.1	4.6	43.4*	8.2	-6.1
COc1ccc(C(=O)NCC(=O)N2CCCC(C)C2)cc1OC (configuration not stated)	0.0	-1.3	43.1*	2.2	3.5
CC(=O)c1ccc(-n2nnnc2SCC(=O)Nc2sc(C)c(C)c2C#N)cc1	-0.1	-4.8	43.9*	4.1	17.7
CCOC(=O)c1ccc(NC(=O)N2CCN(Cc3cccc(F)c3)CC2)cc1	-0.1	nt	-0.3	-6.1	nt
O=C(O)c1ccccc1C(=O)NNc1ccc(F)cc1	0.0	-1.1	nt	16.1	4.5
O=C(c1ccoc1)N1CCC2(CC1)Oc1ccc(F)cc1C(=O)C21CC(c2cccnc2)=NO1 (configuration not stated)	-0.2	6.2	0.0	5.7	13.3
CCCN(C)C[C@H]1Oc2cc(C#CC(C)(C)O)ccc2S(=O)(=O)N([C@@H](C)CO)C[C@H]1C	nt	nt	0.7	nt	nt
Cc1sc2ccc3sccc3c2[n+]1C	0.1	-0.5	-0.1	?	8.2
CCn1c(SCC(=O)N2CCCC2=O)nnc1-c1cccs1	-0.3	-3.2	0.6	16.5	-3.0
[O-][N+](=Cc1ccccc1)CC1(O)CCCCC1	nt	12.2	43.3*	nt	-1.7
CC(=O)Nc1cccc(OCc2cccc([N+](=O)[O-])c2)c1	nt	7.4	0.1	-1.9	3.1
O=C(NCC1CCCO1)c1ccc(NS(=O)(=O)c2ccccc2)cc1 (configuration not stated)	0.1	-4.8	44.7*	2.5	-11.5
COc1ccc(/C=N/NC(=O)c2snnc2C)c(OC)c1OC	0.3	-3.5	43.4*	-5.9	-2.0
O=C(c1ccccc1)N1CCN(c2ccccc2)CC1	nt	-4.8	0.0	0.0	4.4
O=C1CCC(=O)N1N1C(=O)C2C3c4ccccc4C(c4ccccc43)C2C1=O (configuration not stated)	1.8	1.3	43.0*	2.1	-16.8
O=S(=O)(c1ccc2c(c1)C(O)c1ccccc1CC2)C(F)(F)F (configuration not stated)	-0.2	4.8	0.0	7.1	2.5
NS(=O)(=O)c1ccc(CNC(=S)Nc2ccc(F)c(Cl)c2)cc1	-0.2	4.2	43.5*	5.4	-3.1
SMILES	Efflux pump inh	ARFGAP1 inh	FGF22 binding	Rtt109 Vps75	ASAP1 inh
COc1cccc(-c2cnc(C(O)c3ccccc3)[nH]2)c1 (configuration not stated)	nt	-10.6	-0.2	nt	3.5
Cc1cc(C)n2nc(SCC(=O)N(Cc3ccccc3)C3CCS(=O)(=O)C3)nc2n1 (configuration not stated)	-0.2	-2.6	42.9*	-0.9	-5.6
C[C@H](CO)N1C[C@H](C)[C@H](CN(C)Cc2ccc(C(=O)O)cc2)OCc2cnnn2CCCC1=O	nt	nt	-0.2	nt	nt
COc1ccc(C(=O)COC(=O)C2CCCN2C(=O)C23CC4CC(CC(C4)C2)C3)cc1 (configuration not stated)	0.0	3.6	43.2*	nt	-3.3
COc1ccc(OC)c(/C=N/NC(=O)CCN2CCN(C(c3ccccc3)c3ccccc3)CC2)c1	0.6	3.8	nt	19.6	7.3
Cc1ccc(-n2cc(-c3ccccc3)c3c(N4CCN(C)CC4)ncnc32)cc1	0.6	-9.5	42.4	12.7	6.5
Cc1cccc(OCC(=O)Nc2ccc(CN3CCOCC3)cc2)c1C	-1.2	17.2	0.2	-9.9	-1.5
Cc1ccccc1S(=O)(=O)NC1OC(=O)C(Oc2ccccc2)=C1Br (configuration not stated)	-0.1	7.2	43.0*	1.5	-3.8
C[C@H]1CN([C@@H](C)CO)C(=O)Cc2cc(NC(=O)Nc3cccc4ccccc34)ccc2O[C@@H]1CN(C)Cc1ccncc1	nt	nt	0.4	nt	nt
O=C(COC(=O)CSCc1ccccc1)NCc1ccccc1	-0.3	0.9	43.4*	-9.2	-4.0
COCCCN1C(=O)C(=O)/C(=C(/O)c2ccc(S(=O)(=O)N3CCCCC3)cc2)C1c1ccc(O)cc1 (configuration not stated)	0.0	1.4	43.2*	-3.0	-3.8
CCOc1ccccc1C(=O)Nc1ccc2nc3n(c(=O)c2c1)CCCCC3	-0.1	17.0	-0.2	0.0	-2.6
O=CNc1ccc2c3c(cccc13)-c1ccccc1-2	nt	12.1	45.0*	11.5	-24.3
O=C(NCCC1=CCCCC1)C1CCN(S(=O)(=O)c2cccc3nonc23)CC1	0.2	9.2	nt	nt	-9.2
O=C(COc1ccccc1)Nc1nnc(-c2ccccc2)o1	-0.4	1.2	0.1	-13.1	-6.8
COc1cc(OC)c(C(=O)OCC(=O)Nc2cc(C)on2)cc1OC	0.1	-9.0	43.4*	-1.0	-10.1
CCOC(=O)c1cnc2ccccc2c1Nc1cccc(C(=O)O)c1	-0.1	-9.7	0.0	7.5	-7.0
CCNc1nc(NC(C)C)nc(N(C)C#N)n1	0.2	7.7	-0.2	-1.2	-1.3
O=C(c1ccccc1Cc1ccccc1)N1CCN(S(=O)(=O)c2ccccc2)CC1	0.1	7.9	0.0	-2.3	6.5
O=C(O)c1ccccc1C(=O)NNc1ccc(Cl)cc1Cl	-0.2	-6.4	43.8*	-3.8	0.5
C[C@H]1CN([C@@H](C)CO)S(=O)(=O)c2ccc(/C=C/c3ccccc3)cc2O[C@@H]1CN(C)C(=O)c1ccc2c(c1)OCO2	nt	nt	1.9*	nt	nt
